One block for each molecule: values may come before it. Activity calls are given as the source filed them. The rule behind the calls is not given here.
What was measured:
[1] = target: Receptor-type tyrosine-protein kinase FLT3 (Homo sapiens) (UniProt P36888); assay: Inhibition of human FLT3 (592 to 969 residues) expressed in bacterial expression system assessed as enzyme activity at 1 uM by KINOMEScan assay relative to control; design: scale not given: the % may be the effect or the level left
In short: (§1)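 In vitro ATP-site competition binding assay across a panel of 456 kinases, with compound tested at 1 and 10 μM.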

[2] = target: BMP-2-inducible protein kinase (Homo sapiens) (UniProt Q9NSY1); assay: Inhibition of human BIKE (34 to 329 residues) expressed in bacterial expression system assessed as enzyme activity at 1 uM by KINOMEScan assay relative to control; design: scale not given: the % may be the effect or the level left
Chain of BMP-2-inducible protein kinase (Homo sapiens) (Q9NSY1 whole entry, looked up, the tested form may be a part): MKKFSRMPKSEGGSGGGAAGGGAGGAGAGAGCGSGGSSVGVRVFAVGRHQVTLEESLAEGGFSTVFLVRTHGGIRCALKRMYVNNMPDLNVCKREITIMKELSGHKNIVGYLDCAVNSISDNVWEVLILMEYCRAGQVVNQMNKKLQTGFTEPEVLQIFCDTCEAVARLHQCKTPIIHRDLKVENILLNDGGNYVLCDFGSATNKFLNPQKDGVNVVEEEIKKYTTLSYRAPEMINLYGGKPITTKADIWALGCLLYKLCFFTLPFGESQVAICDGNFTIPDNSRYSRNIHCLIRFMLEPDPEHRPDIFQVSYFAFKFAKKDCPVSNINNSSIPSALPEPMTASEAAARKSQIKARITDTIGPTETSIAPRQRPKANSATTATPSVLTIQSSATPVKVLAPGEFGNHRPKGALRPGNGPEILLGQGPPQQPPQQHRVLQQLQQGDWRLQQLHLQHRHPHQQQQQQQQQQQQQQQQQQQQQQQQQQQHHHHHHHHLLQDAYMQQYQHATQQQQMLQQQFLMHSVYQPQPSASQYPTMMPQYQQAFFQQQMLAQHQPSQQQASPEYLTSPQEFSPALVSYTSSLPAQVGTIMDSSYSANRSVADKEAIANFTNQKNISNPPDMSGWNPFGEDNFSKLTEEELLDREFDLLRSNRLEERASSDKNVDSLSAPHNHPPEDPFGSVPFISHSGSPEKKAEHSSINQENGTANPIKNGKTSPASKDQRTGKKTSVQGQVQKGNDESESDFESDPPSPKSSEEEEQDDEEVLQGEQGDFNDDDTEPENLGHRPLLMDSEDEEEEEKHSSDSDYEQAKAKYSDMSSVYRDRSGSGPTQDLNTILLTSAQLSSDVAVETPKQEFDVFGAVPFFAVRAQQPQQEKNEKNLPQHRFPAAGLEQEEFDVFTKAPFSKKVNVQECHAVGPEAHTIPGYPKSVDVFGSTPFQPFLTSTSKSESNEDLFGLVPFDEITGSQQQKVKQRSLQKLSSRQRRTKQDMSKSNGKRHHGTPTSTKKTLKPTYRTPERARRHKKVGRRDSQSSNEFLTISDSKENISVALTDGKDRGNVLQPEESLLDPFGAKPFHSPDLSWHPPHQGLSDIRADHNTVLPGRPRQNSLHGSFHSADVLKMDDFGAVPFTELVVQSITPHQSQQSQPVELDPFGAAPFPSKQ
In short: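 In vitro ATP-site competition binding assay (KinomeScan) across a panel of 456 kinases. Compound was tested at 1 and 10 μM. The read-out is the binding inhibition score relative to control.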

[3] = target: Vascular endothelial growth factor receptor 2 (Homo sapiens) (UniProt P35968); assay: Inhibition of human VEGFR2 (787 to 1253 residues) expressed in mammalian expression system assessed as enzyme activity at 1 uM by KINOMEScan assay relative to control; design: scale not given: the % may be the effect or the level left; in short: as §1
[4] = target: T1, 80S Ribosome (Homo sapiens) (UniProt P08865+P42677+P62753+P15880+P23396+P61247+P62701+P22090+P46782+P62081+P62241+P46781+P46783+P62280+P25398+P62277+P62263+P62841+P62244+P62249+P08708+P62269+P39019+P60866+P63220+P62266+P62847+P62851+P62854+P62979+P62857+P62273+P62861+P39023+P36578+P46777+Q02878+P18124+P62424+P62917+P32969+P27635+P62906+P62913+P30050+P26373+P40429+P50914+P61313+P18621+Q07020+Q02543+P84098+P46778+P35268+P62829+P62750+P83731+P61254+P61353+P46776+P46779+P47914+P62888+P62899+P62910+P49207+P42766+P18077+Q9Y3U8+P83881+P61927+P61513+P63173+P62891+P62945+P05388+P05386); assay: Binding affinity to RPS25 in human NCI-H23 cells at 1 uM by mass spectrometry based pull down assay; format: cell-based
[5] = target: Acyl-coenzyme A thioesterase 13 (Homo sapiens) (UniProt Q9NPJ3); assay: Binding affinity to ACOT13 in human NCI-H23 cells at 1 uM by mass spectrometry based pull down assay; format: cell-based
Chain of Acyl-coenzyme A thioesterase 13 (Homo sapiens) (Q9NPJ3 whole entry): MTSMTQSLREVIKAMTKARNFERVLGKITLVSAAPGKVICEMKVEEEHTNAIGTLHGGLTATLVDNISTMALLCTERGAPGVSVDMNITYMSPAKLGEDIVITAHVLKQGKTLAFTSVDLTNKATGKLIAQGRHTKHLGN
In short: (§2)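 NCI-H23 or NCI-H358 cells were grown and lysed. Lysates were incubated overnight at 4 °C with 1 μM biotinylated covalent probe or DMSO, then pulled down on streptavidin beads. Proteins were run on polyacrylamide gels and stained with Coomassie. Bands were excised, digested and identified by mass spectrometry.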

[6] = target: Endothelial differentiation-related factor 1 (Homo sapiens) (UniProt O60869); assay: Binding affinity to EDF1 in human NCI-H23 cells at 1 uM by mass spectrometry based pull down assay; format: cell-based
Chain of Endothelial differentiation-related factor 1 (Homo sapiens) (O60869 whole entry): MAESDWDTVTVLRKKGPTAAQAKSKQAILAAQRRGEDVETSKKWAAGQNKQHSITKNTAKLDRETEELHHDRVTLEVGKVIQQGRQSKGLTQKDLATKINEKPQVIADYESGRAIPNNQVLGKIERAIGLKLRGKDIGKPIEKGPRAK

[7] = target: Medium-chain specific acyl-CoA dehydrogenase, mitochondrial (Homo sapiens) (UniProt P11310); assay: Binding affinity to ACADM in human NCI-H23 cells at 1 uM by mass spectrometry based pull down assay; format: cell-based; in short: as §2
[8] = target: Tyrosine-protein phosphatase non-receptor type 1 (Homo sapiens) (UniProt P18031); assay: Binding affinity to PTPN1 in human NCI-H23 cells at 1 uM by mass spectrometry based pull down assay; format: cell-based
[9] = target: Proteasome activator complex subunit 1 (Homo sapiens) (UniProt Q06323); assay: Binding affinity to PSME1 in human NCI-H23 cells at 1 uM by mass spectrometry based pull down assay; format: cell-based
[10] = target: T1, 80S Ribosome (Homo sapiens); assay: Binding affinity to RPL28 in human NCI-H23 cells at 1 uM by mass spectrometry based pull down assay; format: cell-based
[11] = target: Opioid growth factor receptor (Homo sapiens) (UniProt Q9NZT2); assay: Binding affinity to OGFR in human NCI-H23 cells at 1 uM by mass spectrometry based pull down assay; format: cell-based
Chain of Opioid growth factor receptor (Homo sapiens) (Q9NZT2 whole entry): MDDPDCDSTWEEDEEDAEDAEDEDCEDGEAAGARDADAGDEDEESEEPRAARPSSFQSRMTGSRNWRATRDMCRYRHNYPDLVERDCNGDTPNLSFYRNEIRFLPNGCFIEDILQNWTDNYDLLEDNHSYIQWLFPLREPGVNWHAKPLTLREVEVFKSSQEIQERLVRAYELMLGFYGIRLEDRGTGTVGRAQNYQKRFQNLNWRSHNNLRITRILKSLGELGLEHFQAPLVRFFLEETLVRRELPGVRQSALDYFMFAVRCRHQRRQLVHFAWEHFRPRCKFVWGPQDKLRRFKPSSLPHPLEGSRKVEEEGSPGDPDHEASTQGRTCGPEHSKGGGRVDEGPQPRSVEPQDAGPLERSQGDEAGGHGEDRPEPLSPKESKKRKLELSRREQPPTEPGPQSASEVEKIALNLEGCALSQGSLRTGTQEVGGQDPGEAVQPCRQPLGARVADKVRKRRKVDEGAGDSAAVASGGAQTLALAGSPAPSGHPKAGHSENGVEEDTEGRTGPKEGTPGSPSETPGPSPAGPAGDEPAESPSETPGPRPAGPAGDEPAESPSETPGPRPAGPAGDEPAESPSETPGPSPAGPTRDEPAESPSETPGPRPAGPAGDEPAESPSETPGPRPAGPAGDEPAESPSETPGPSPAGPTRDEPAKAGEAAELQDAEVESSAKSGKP

[12] = target: Monofunctional C1-tetrahydrofolate synthase, mitochondrial (Homo sapiens) (UniProt Q6UB35); assay: Binding affinity to MTHFD1L in human NCI-H23 cells at 1 uM by mass spectrometry based pull down assay; format: cell-based
[13] = target: T1, 80S Ribosome (Homo sapiens); assay: Binding affinity to RPL27 in human NCI-H358 cells at 1 uM by mass spectrometry based pull down assay; format: cell-based
[14] = target: T1, 80S Ribosome (Homo sapiens); assay: Binding affinity to RPL23A in human NCI-H358 cells at 1 uM by mass spectrometry based pull down assay; format: cell-based
[15] = system: NCI-H358; assay: Binding affinity to PTGES3L-AARSD1 in human NCI-H358 cells at 1 uM by mass spectrometry based pull down assay; format: cell-based
[16] = target: MAP kinase-activated protein kinase 5 (Homo sapiens) (UniProt Q8IW41); assay: Binding affinity to MAPKAPK5 in human NCI-H358 cells at 1 uM by mass spectrometry based pull down assay; format: cell-based
[17] = target: Cyclin-dependent kinase 5 (Homo sapiens) (UniProt Q00535); assay: Binding affinity to CDK5 in human NCI-H358 cells at 1 uM by mass spectrometry based pull down assay; format: cell-based
Chain of Cyclin-dependent kinase 5 (Homo sapiens) (Q00535 whole entry, looked up): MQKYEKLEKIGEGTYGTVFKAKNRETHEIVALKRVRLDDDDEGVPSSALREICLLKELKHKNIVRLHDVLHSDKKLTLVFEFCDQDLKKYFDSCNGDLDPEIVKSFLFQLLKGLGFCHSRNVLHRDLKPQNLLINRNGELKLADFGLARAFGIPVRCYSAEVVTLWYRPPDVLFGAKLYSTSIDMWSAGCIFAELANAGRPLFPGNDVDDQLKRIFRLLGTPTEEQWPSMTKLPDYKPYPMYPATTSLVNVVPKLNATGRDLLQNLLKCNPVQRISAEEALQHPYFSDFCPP

[18] = target: Peroxiredoxin-4 (Homo sapiens) (UniProt Q13162); assay: Binding affinity to PRDX4 in human NCI-H358 cells at 1 uM by mass spectrometry based pull down assay; format: cell-based
Chain of Peroxiredoxin-4 (Homo sapiens) (Q13162 whole entry): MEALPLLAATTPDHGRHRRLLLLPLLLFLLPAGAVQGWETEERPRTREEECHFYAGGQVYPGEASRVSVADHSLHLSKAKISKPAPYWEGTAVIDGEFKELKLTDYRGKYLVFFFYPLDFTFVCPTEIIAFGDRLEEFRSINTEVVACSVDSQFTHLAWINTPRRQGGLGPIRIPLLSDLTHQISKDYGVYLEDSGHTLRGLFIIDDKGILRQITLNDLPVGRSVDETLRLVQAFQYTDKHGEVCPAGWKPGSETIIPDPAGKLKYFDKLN

[19] = target: Amidophosphoribosyltransferase (Homo sapiens) (UniProt Q06203); assay: Binding affinity to PPAT in human NCI-H358 cells at 1 uM by mass spectrometry based pull down assay; format: cell-based
Chain of Amidophosphoribosyltransferase (Homo sapiens) (Q06203 whole entry): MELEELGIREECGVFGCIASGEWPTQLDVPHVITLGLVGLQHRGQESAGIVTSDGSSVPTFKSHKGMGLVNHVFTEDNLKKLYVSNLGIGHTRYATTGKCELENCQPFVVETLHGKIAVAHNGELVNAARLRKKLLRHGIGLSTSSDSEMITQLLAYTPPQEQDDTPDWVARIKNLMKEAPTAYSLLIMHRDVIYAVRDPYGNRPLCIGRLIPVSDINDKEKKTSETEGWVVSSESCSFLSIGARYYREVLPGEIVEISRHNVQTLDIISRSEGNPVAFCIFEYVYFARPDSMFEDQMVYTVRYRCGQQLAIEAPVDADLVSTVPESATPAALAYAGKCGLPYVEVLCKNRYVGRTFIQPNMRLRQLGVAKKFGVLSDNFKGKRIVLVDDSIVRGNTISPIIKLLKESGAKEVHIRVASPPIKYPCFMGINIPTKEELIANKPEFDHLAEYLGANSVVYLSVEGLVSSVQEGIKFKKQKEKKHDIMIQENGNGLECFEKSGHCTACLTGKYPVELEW

[20] = target: Glycogen synthase kinase-3 alpha (Homo sapiens) (UniProt P49840); assay: Binding affinity to GSK3A in human NCI-H358 cells at 1 uM by mass spectrometry based pull down assay; format: cell-based
[21] = target: Trafficking protein particle complex subunit 5 (Homo sapiens) (UniProt Q8IUR0); assay: Binding affinity to TRAPPC5 in human NCI-H358 cells at 1 uM by mass spectrometry based pull down assay; format: cell-based
Chain of Trafficking protein particle complex subunit 5 (Homo sapiens) (Q8IUR0 whole entry, one chain of several): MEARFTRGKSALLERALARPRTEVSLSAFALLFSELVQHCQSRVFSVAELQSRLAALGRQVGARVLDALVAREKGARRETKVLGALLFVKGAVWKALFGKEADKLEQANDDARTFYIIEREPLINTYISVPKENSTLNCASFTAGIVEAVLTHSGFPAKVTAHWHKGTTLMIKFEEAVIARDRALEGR

[22] = target: Uracil-DNA glycosylase (Homo sapiens) (UniProt P13051); assay: Binding affinity to UNG in human NCI-H358 cells at 1 uM by mass spectrometry based pull down assay; format: cell-based
[23] = target: (E3-independent) E2 ubiquitin-conjugating enzyme (Homo sapiens) (UniProt Q9C0C9); assay: Binding affinity to UBE2O in human NCI-H358 cells at 1 uM by mass spectrometry based pull down assay; format: cell-based
[24] = target: Ribosomal protein S6 kinase alpha-4 (Homo sapiens) (UniProt O75676); assay: Binding affinity to RPS6KA4 in human NCI-H358 cells at 1 uM by mass spectrometry based pull down assay; format: cell-based
[25] = target: Bifunctional phosphoribosylaminoimidazole carboxylase/phosphoribosylaminoimidazole succinocarboxamide synthetase (Homo sapiens) (UniProt P22234); assay: Binding affinity to PAICS in human NCI-H358 cells at 1 uM by mass spectrometry based pull down assay; format: cell-based
Chain of Bifunctional phosphoribosylaminoimidazole carboxylase/phosphoribosylaminoimidazole succinocarboxamide synthetase (Homo sapiens) (P22234 whole entry, the tested form may be a part): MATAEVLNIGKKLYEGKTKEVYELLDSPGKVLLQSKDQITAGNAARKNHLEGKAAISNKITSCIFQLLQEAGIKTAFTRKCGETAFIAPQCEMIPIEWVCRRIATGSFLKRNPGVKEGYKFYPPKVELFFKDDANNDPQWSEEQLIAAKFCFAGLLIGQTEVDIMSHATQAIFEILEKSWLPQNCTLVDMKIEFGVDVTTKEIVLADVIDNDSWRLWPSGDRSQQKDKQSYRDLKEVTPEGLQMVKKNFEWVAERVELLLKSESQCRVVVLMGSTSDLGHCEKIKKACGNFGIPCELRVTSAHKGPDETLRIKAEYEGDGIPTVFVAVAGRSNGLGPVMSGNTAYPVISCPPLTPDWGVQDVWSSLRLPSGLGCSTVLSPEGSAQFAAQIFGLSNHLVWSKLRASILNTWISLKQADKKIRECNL

[26] = target: Tyrosine-protein kinase JAK1 (Homo sapiens) (UniProt P23458); assay: Inhibition of JAK1 domain2 in human SKCO1 cells at 1 uM after 4 hrs using biotin labeled IGDFGLTKAIETDKEYYTVK probe by mass-spectrometric analysis relative to control; format: cell-based
Chain of Tyrosine-protein kinase JAK1 (Homo sapiens) (P23458 whole entry, the tested form may be a part): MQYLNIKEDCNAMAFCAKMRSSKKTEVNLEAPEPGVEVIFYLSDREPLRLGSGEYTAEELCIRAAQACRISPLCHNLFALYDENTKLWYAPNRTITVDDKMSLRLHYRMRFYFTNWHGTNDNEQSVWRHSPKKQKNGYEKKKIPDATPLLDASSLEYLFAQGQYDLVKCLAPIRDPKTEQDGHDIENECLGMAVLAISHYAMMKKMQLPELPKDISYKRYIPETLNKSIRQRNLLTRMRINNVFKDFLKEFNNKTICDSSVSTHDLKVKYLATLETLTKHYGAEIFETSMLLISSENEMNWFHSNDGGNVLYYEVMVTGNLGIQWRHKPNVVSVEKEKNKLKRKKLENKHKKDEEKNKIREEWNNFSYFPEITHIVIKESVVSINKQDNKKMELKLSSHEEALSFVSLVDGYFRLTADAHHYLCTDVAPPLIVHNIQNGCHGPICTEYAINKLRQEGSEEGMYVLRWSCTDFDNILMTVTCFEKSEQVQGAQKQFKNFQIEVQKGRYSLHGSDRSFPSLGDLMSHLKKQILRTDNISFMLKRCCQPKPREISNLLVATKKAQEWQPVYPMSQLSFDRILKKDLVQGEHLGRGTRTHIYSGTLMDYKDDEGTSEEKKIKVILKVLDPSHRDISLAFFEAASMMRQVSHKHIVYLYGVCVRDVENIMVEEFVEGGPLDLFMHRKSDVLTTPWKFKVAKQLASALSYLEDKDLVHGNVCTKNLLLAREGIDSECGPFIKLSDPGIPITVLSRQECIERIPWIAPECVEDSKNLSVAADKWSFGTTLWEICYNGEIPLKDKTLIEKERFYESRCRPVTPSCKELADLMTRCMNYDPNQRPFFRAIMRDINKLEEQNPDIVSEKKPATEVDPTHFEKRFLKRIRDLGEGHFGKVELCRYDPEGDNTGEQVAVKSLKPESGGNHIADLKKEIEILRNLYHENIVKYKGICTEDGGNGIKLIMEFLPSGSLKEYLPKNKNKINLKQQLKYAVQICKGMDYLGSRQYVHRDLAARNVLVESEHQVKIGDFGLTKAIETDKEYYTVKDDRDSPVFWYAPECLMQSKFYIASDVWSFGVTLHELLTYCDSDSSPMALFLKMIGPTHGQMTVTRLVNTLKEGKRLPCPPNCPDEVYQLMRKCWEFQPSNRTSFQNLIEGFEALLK

Structure (SMILES): COc1cc(O)c2c(c1)/C=C/C[C@H](O)[C@H](O)C(=O)/C=C\C[C@H](C)OC2=O
Activity [1]: 4.2%
Activity [2]: 68%
Activity [3]: 78%

Activity [4]: Active
Activity [5]: Active
Activity [6]: Active
Activity [7]: Active
Activity [8]: Active
Activity [9]: Active
Activity [10]: Active
Activity [11]: Active
Activity [12]: Active
Activity [13]: Active
Activity [14]: Active
Activity [16]: Active
Activity [17]: Active
Activity [18]: Active
Activity [19]: Active
Activity [20]: Active
Activity [21]: Active
Activity [22]: Active
Activity [23]: Active
Activity [24]: Active
Activity [25]: Active
Structure (SMILES): C=CC(=O)Nc1ccccc1Nc1nc(Nc2ccc(N3CCN(CCOCCOCCOCCNC(=O)CCCC[C@@H]4SC[C@@H]5NC(=O)N[C@@H]54)CC3)cc2)ncc1Cl
Activity [15]: Active

Structure (SMILES): C=CC(=O)Nc1ccccc1Nc1nc(Nc2ccc(N3CCN(C)CC3)cc2)ncc1Cl
inhibition [26]: 2.6%
